Rin1 Abl inh = inhibitors of Rin1-Abl protein binding, primary screen, biochemical, TR-FRET. AID 588664, 2011. Tyrosine-protein kinase ABL1 (Homo sapiens) + Ras and Rab interactor 1 (Homo sapiens), …. inhibition, % at 7.35 µM. 360,000 compounds, 0.4% hits; in the data active = inhibition above about 5%, passing the limit was not always enough
H9c2 protect = cardioprotection against H2O2-induced cell death, primary screen, uHTS, H9c2 cells, ATPLite luminescence | AID 588492, 2011 | 360,000 compounds, 0.63% hits | protection from H2O2 cell death, % at 20 µM | H9c2 cardiomyocytes, H2O2 injury protection, 2 h;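 active = compounds giving at least 50% protection of heart cells from peroxide-induced death in the single-dose screen, raw or plate-pattern-corrected value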;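 note: 0% = DMSO wells with peroxide and 100% = DMSO wells without peroxide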
PKA-R1A activ = activators of PKA-R1A holoenzyme, primary screen, biochemical, fluorescence polarization, Cy5-IP20, bovine R1A, mouse PKAc | cAMP-dependent protein kinase type I-alpha regulatory subunit (Bos taurus) + … | PKA-R1A dissociation; scaled: DMSO 0%, 113 µM cGMP 100% | activation, % at 11.4 µM | 340,000 compounds, 0.083% hits | AID 504707, 2011;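 active = percent activation above the mean of all tested compounds plus 3 SD, cut at about 19% in these data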;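 note: higher means more PKAc released from R1A so a rise in polarization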
PKA-R2B act = activators of PKA-R2B holoenzyme, primary screen, biochemical, fluorescence polarization, Cy5-IP20, human; cAMP-dependent protein kinase catalytic subunit beta (Homo sapiens) + cAMP-dependent …; PKA-R2B holoenzyme dissociation; R2B truncated from residue 108, S112A mutant; 0% DMSO only, 100% 113 µM cGMP; activation, % at 11.4 µM; 340,000 compounds, 0.079% hits; AID 504700, 2011;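 active = activation above a cutoff set at the mean over all compounds plus 3 SD, cut at about 18% in these data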;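 note: higher means more holoenzyme dissociation and a rise in polarization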
Target sequence (P31323 whole entry, looked up, other chains not shown, the tested form may be a part): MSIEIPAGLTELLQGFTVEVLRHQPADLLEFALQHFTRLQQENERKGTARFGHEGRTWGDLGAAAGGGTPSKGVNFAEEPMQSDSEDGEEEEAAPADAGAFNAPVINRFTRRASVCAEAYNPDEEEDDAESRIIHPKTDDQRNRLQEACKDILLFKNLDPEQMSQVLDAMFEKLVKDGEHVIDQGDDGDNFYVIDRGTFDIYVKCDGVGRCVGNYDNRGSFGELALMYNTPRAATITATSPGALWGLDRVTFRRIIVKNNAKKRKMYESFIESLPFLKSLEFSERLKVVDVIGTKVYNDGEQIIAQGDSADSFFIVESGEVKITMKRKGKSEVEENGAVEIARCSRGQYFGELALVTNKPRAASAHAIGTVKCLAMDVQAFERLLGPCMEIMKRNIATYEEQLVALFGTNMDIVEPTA
TbMetRS inhib = T. brucei MetRS inhibitors, primary screen, biochemical, luminescence; purified T. brucei MetRS, ATP depletion, Kinase-Glo luminescence; inhibition, % at 11.9 µM; 360,000 compounds, 0.4% hits; methionyl-tRNA synthetase (Trypanosoma brucei brucei);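 active = inhibition above a per-plate cutoff of the control wells' mean inhibition plus 3 SD, cut at about 5.5% in these data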;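 note: 0% = DMSO wells median and 100% = median of wells with control inhibitor compound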
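System: purified T. brucei MetRS enzyme / Detection: Kinase-Glo luciferase luminescence reporting remaining unconsumed ATP / Medium: HEPES buffer with MgCl2, KCl, DTT, spermine, BSA, pyrophosphatase / Replication: singlicate, one well per compound / Evaluation: percent inhibition relative to median high and low control wells / Schedule: 2 h aminoacylation at 25 °C after 15 min preincubation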
* hit, by the source's call; . = no result shown. The list is not random: actives were taken first. Their share in the collection is about 1.5%.

SMILES	Rin1 Abl inh	H9c2 protect	PKA-R1A activ	PKA-R2B act	TbMetRS inhib
O=C(CSc1nnnn1-c1ccc(Cl)cc1)NC1CCS(=O)(=O)C1 (stereo unspecified)	2	-1	-3	-5	0
O=C1Nc2ccccc2C(=O)C1(Cl)Cc1ccccc1 (stereo unspecified)	2	52*	3	-2	1
O=C(c1ccc(Br)o1)N1CCN(c2ccc3nnc(-c4ccccc4)n3n2)CC1	-2	81*	-13	-8	0
CC(Sc1nnc(N)s1)C(=O)NC1CCCCC1C (stereo unspecified)	0	-1	-6	-14	-1
Cc1ccc(CNCc2cc3c(C(C)(C)C)nn(-c4ccccc4)c3[nH]c2=O)cc1	1	58*	-8	-1	-1
Cc1ccc(-c2cc(C(=O)N/N=C/c3c(C)nn(-c4ccccc4)c3C)[nH]n2)cc1	-1	38	4	-1	-1
COc1cc([N+](=O)[O-])cc(/C=N/NC(=O)c2ccc(C)nc2)c1O	-6	62*	6	-11	1
COC(=O)c1ccc(/C=N/Nc2nc3ccccc3[nH]2)cc1	-4	0	6	1	2
Cc1ccc(/C=C2\SC(=S)N(CCCC(=O)NNC(=O)c3ccccc3O)C2=O)cc1	-1	55*	1	-6	-1
Fc1ccccc1-c1nnc2c3ccccc3nc(N3CCOCC3)n12	5.7*	2	-6	0	0
COc1ccc(C(CNC(=O)C(=O)Nc2ccc3c(c2)OCCO3)N2CCN(C)CC2)cc1 (stereo unspecified)	-1	8	-6	4	0
COC(=O)c1cc(OC)c(OC)cc1NC(=O)c1ccc(C)o1	-3	50*	-11	-7	-1
COC(=O)c1ccc(=O)c2nc3/c(=C/O)c(O)cc(=O)c3[nH]c12	38*	-2	7	3	0
COc1cccc(CNC(=O)[C@@H]2CCCN2C(=O)[C@@H]2CCCN2)c1	.	.	.	.	-1
CCN(CC)C(=O)c1ccc2c3c(cccc13)C(=O)N(CCc1ccc(OC)c(OC)c1)C2=O	-2	71*	-2	3	-1
O=C(NCC(=O)N(Cc1cccs1)C(C(=O)NC1CCCC1)c1ccco1)c1cccs1 (stereo unspecified)	-6	59*	1	-2	0
Cc1nc(N2CCN(c3ccccn3)CC2)c2c(C)c(C(=O)Nc3ccc(F)cc3F)sc2n1	-1	7	-5	-6	-1
COc1ccc(C(O)c2nc(-c3cnn(C)c3)cs2)cc1 (stereo unspecified)	-2	-10	.	.	0
Cc1cc(/C=N/N2CCN(C)CC2)c(C)n1-c1ccc(Cl)cc1	0	5	-11	-10	-1
COc1ccc(S(=O)(=O)N(C)C[C@H]2Oc3ccc(NS(=O)(=O)c4cn(C)cn4)cc3C(=O)N([C@H](C)CO)C[C@@H]2C)cc1	0	15	-21	6	-1
Cc1ccc(N=Cc2cccc(O)c2O)c(C)c1	4	73*	-11	-3	-1
O=Nc1c(O)[nH]c2ccc(F)cc12	4	-3	-2	-1	-1
Cc1nc(N2CCN(c3ccccn3)CC2)c2c(C)c(C(=O)Nc3ccccc3F)sc2n1	-6	50*	15	-4	0
CC(c1ccccc1)N(CCC(c1ccccc1)C1CCOC(C)(C)C1)C(=O)c1ccco1 (stereo unspecified)	-1	-1	2	-11	0
CC1=[N+](C)c2c(ccc3cccnc23)C1(C)C	1	-30	24*	31*	-1
SMILES	Rin1 Abl inh	H9c2 protect	PKA-R1A activ	PKA-R2B act	TbMetRS inhib
CC(C)C(=O)Nc1cc2c3c(c1)CCN3C(=O)CC2	-1	-3	5	-9	0
Cc1cnc(C(=O)Nc2nnc(SCc3c(Cl)cccc3Cl)s2)cn1	-2	54*	-1	-12	0
COc1cc(C(=O)N/N=C/c2ccc(OC(=O)c3ccccc3Cl)cc2)ccc1O	-2	52*	0	6	-1
CCCN(CC(=O)Nc1ccc(F)c(F)c1F)C(=O)CCc1nc2ccccc2c(=O)[nH]1	3	68*	-12	1	0
COc1cc2ccccc2cc1C(=O)NNC(=O)c1ccccc1O	-5	52*	12	8	0
Cc1cc2[nH]c(=O)c3ccccc3n2n1	6	77*	9	-7	-2
Cc1nc2ccccc2c2c(N)c3ccccc3n12	1	66*	2	-2	0
CC(=O)Oc1cc(C(=O)OCC(=O)NC23CC4CC(CC(C4)C2)C3)cc(OC(C)=O)c1OC(C)=O	9.8*	84*	-4	-8	3
O=C(N/N=C/c1c(O)ccc2ccccc12)c1ccc(CO)nc1	-2	59*	-10	2	0
COc1cccc(/C=N/Nc2nc3ccccc3n3cnnc23)c1	-3	57*	3	-8	0
COc1ccc(Br)cc1/C=N/NC(=O)CNC(=O)/C=C/c1ccccc1	-1	64*	0	-9	-2
Cc1cc(C(=O)NN)c(C)o1	2	8	1	2	-1
O=C1c2ccccc2NC(c2ccc(-c3cccc([N+](=O)[O-])c3)o2)N1O (stereo unspecified)	-2	56*	-5	-14	0
O=C(CCCn1c(=O)oc2ccccc21)Nc1ccccc1	1	-2	-1	-5	0
Cc1ccc(C2CCN(C(=S)NC(C)C)C2)cc1 (stereo unspecified)	-3	-1	-3	-4	0
CC(=O)c1cccc(NC(=O)CSc2nnc(C(C)N(C)C)n2-c2ccc(F)cc2)c1 (stereo unspecified)	2	10	1	6	1
O=c1[nH]c(CSc2nnc(-c3cccnc3)n2C2CCCCC2)nc2ccccc12	3	89*	-6	-5	0
CCCSc1nc2c(c(=O)[nH]c(=O)n2C)n1Cc1ccccc1	0	-3	6	5	0
Cc1c(C(=O)Nc2ccc3nc(N4CCOCC4)sc3c2)oc2ccccc12	2	58*	1	0	0
N#Cc1cnn2cc(-c3ncc(C(F)(F)F)cc3Cl)cnc12	-2	59*	4	3	0
